Source: ChEMBL document CHEMBL3769315 (J Med Chem, 2016)
Converted amounts (≈) assume the structure as drawn.

Columns and labels:
[1] = test system: HepG2; assay: Cytotoxicity against human HepG2 cells assessed as ATP level by luminescence analysis
[2] = test system: Hepatitis C virus; assay: microbe, parasite or virus in culture; type: functional, Hepacivirus hominis; conditions: Huh-7, 48 h
[3] = test system: Vesicular stomatitis virus; assay: Antiviral activity against Vesicular stomatitis virus G pseudoparticle infected in human Huh7.5.1 cells at 10 uM after 4 hrs by luciferase reporter gene assay; type: functional; conditions: Huh-7, 4 h
[4] = test system: Murine leukemia virus; assay: Antiviral activity against Murine leukemia virus pseudoparticle infected in human Huh7.5.1 cells at 10 uM after 4 hrs by luciferase reporter gene assay; type: functional; conditions: Huh-7, 4 h
[5] = test system: Hepatitis C virus; assay: Antiviral activity against HCV genotype 2a assessed as inhibition of RNA replication at 10 uM by cell-based replicon assay; type: functional, Hepacivirus hominis
Method in brief: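 GT 2a subgenomic replicon cells were plated at 10^4/well and incubated overnight. They were then treated with compound (10 μM, or 3.2 or 1 μM for some compounds) for 48 h. Luciferase activity was read and expressed as % of DMSO.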

[6] = Solubility of compound in phosphate buffer at pH 7.4
[7] = Metabolic stability in mouse liver microsomes assessed as half life by LC-MS/MS analysis in presence of NADPH
[8] = test system: Liver microsome; assay: (§1) Metabolic stability in rat liver microsomes assessed as half life by LC-MS/MS analysis in presence of NADPH
[9] = test system: Hepatitis C virus; assay: Antiviral activity against HCV genotype 1a pseudoparticle infected in human Huh7.5.1 cells assessed as inhibition of virus entry at 10 uM after 4 hrs by luciferase reporter gene assay; type: functional, Hepacivirus hominis; conditions: subtype 1a, Huh-7, 4 h
[10] = (§2) Metabolic stability in human liver microsomes assessed as half life by LC-MS/MS analysis in presence of NADPH
[11] = biological target: histamine H1 receptor (Homo sapiens, UniProt P35367); assay: in vitro; conditions: PathHunter cells
Sequence of histamine H1 receptor (P35367 whole entry): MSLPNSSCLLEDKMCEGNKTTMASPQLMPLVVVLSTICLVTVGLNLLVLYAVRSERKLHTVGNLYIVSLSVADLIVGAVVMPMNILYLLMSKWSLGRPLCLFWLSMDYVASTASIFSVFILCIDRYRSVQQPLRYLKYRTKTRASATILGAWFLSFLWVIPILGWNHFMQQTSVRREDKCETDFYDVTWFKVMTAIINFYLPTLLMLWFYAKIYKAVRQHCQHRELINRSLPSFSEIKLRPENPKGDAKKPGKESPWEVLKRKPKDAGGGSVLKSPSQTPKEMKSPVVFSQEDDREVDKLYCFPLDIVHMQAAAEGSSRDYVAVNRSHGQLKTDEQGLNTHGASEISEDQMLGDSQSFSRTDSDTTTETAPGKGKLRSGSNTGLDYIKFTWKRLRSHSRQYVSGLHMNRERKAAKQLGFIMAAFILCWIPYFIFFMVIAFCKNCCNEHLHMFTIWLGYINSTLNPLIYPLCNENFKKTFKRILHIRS

[12] = test system: Hepatitis C virus; assay: Antiviral activity against HCV genotype 1b pseudoparticle infected in human Huh7.5.1 cells assessed as inhibition of virus entry at 10 uM after 4 hrs by luciferase reporter gene assay; type: functional, Hepacivirus hominis; conditions: Huh-7, 4 h
[13] = test system: Liver microsome; assay: as §2
[14] = Cytotoxicity against human Huh7.5.1 cells assessed as ATP level by luminescence analysis; conditions: huh-7
[15] = test system: Hepatitis C virus; assay: microbe, parasite or virus in culture; type: functional, organism-based, Hepacivirus hominis; conditions: JFH-1, Huh-7.5.1, 48 h
[16] = Cmax in CD-1 mouse liver at 50 mg/kg, ip after 24 hrs by UPLC-MS/MS analysis; type: ADME, organism-based; design: dose 50 mg/kg, route intraperitoneal
[17] = AUClast in CD-1 mouse liver at 50 mg/kg, ip after 24 hrs by UPLC-MS/MS analysis; type: ADME, organism-based; design: dose 50 mg/kg, time < 24 hr, route intraperitoneal
[18] = test system: Hepatocyte; conditions: human, hepatocytes
[19] = AUCinfinity in CD-1 mouse plasma at 50 mg/kg, ip after 24 hrs by UPLC-MS/MS analysis; type: ADME, organism-based; design: dose 50 mg/kg, route intraperitoneal, time infinity
[20] = test system: Human alphaherpesvirus 1; assay: microbe, parasite or virus in culture
[21] = test system: Venezuelan equine encephalitis virus; assay: microbe, parasite or virus in culture
[22] = test system: SARS-CoV; assay: microbe, parasite or virus in culture; conditions: Severe acute respiratory syndrome-related coronavirus
[23] = test system: Vaccinia virus; assay: microbe, parasite or virus in culture; conditions: Orthopoxvirus vaccinia
[24] = test system: Poliovirus 3; assay: microbe, parasite or virus in culture; conditions: Enterovirus C
[25] = test system: Rift Valley fever virus; assay: microbe, parasite or virus in culture
[26] = test system: Respiratory syncytial virus; assay: microbe, parasite or virus in culture; conditions: human respiratory syncytial virus
[27] = test system: Dengue virus; assay: microbe, parasite or virus in culture
[28] = test system: Influenza A virus; assay: microbe, parasite or virus in culture; conditions: H1N1
[29] = test system: Human betaherpesvirus 5; assay: microbe, parasite or virus in culture
[30] = test system: Hepatitis B virus; assay: microbe, parasite or virus in culture
[31] = test system: Hepatitis C virus; assay: microbe, parasite or virus in culture
[32] = test system: Tacaribe virus; assay: microbe, parasite or virus in culture; conditions: Mammarenavirus tacaribeense
[33] = (§3) Half life of compound in CD-1 mouse liver at 10 mg/kg, ip by UPLC-MS/MS analysis; type: ADME, organism-based; conditions: CD-1, mouse, liver
Method in brief: (§4)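 Male CD-1 mice (~35 g) got a single i.p. dose of 10 mg/kg, prepared fresh at 2 mg/mL in 10% PEG300 / 90% of 30% HP-β-CD in water. Drug was measured by UPLC-MS/MS. Parameters came from noncompartmental analysis, with AUC by the linear trapezoidal method and liver/plasma ratios taken.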

[34] = Selectivity index, ratio of CC50 for human Huh7.5.1 cells infected with HCV JFH-1 virus to EC50 for HCV JFH-1 virus
[35] = test system: Hepatitis C virus; assay: Antiviral activity against HCV genotype 1a pseudoparticle infected in human Huh7.5.1 cells assessed as inhibition of virus entry at 3.2 uM after 4 hrs by luciferase reporter gene assay; type: functional, Hepacivirus hominis; conditions: subtype 1a, Huh-7, 4 h
Method in brief: (§5)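 Huh7.5.1 cells seeded at 10^4 cells/well, cultured overnight, then infected for 4 h with pseudoparticles (HCVpp GT 1a or 1b, MLVpp, VSV-Gpp) while compound was present. Cells were washed and cultured 48 h, then a luciferase read-out was taken. Values are expressed as % of DMSO control. Cyclosporin A 10 μM and bafilomycin A1 10 nM were run in parallel.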

[36] = Cmax in CD-1 mouse liver at 10 mg/kg, ip after 24 hrs by UPLC-MS/MS analysis; type: ADME, organism-based; design: dose 10 mg/kg, route intraperitoneal; method in brief: as §4
[37] = test system: Hepatitis C virus; assay: Antiviral activity against single rounded infectious HCV infected in human Huh7.5.1 cells assessed as viral level at 3.2 uM after 48 hrs by luciferase reporter gene assay; type: functional, Hepacivirus hominis; conditions: Huh-7, 48 h
Method in brief: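 Huh7.5.1 cells (10^4 cells/well, overnight) were infected with single-round infectious HCV (HCVsc) in the presence of compound. Viral level was measured by luciferase after 48 h and expressed as % of DMSO control. The assay reports inhibition of early stages before assembly.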

[38] = test system: Murine leukemia virus; assay: Antiviral activity against Murine leukemia virus pseudoparticle infected in human Huh7.5.1 cells at 3.2 uM after 4 hrs by luciferase reporter gene assay; type: functional; conditions: Huh-7, 4 h; method in brief: as §5
[39] = test system: Vesicular stomatitis virus; assay: Antiviral activity against Vesicular stomatitis virus G pseudoparticle infected in human Huh7.5.1 cells at 3.2 uM after 4 hrs by luciferase reporter gene assay; type: functional; conditions: Huh-7, 4 h; method in brief: as §5
[40] = test system: Hepatitis C virus; assay: Antiviral activity against HCV genotype 1b pseudoparticle infected in human Huh7.5.1 cells assessed as inhibition of virus entry at 3.2 uM after 4 hrs by luciferase reporter gene assay; type: functional, Hepacivirus hominis; conditions: Huh-7, 4 h; method in brief: as §5
[41] = test system: Hepatitis C virus; assay: Antiviral activity against HCV genotype 2a assessed as inhibition of RNA replication at 3.2 uM by cell-based replicon assay; type: functional, Hepacivirus hominis
Method in brief: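 GT 2a subgenomic HCV replicon cells were seeded at 10^4 cells/well and incubated overnight. They were then exposed to compound for 48 h, and replication was read by luciferase activity. Results are given as % of DMSO control.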

[42] = as §1
[43] = test system: Liver; assay: as §3; type: ADME, organism-based; conditions: mouse, in vivo; method in brief: as §4
[44] = test system: Mus musculus; assay: Hepatotoxicity in CD-1 mouse serum assessed as ALT level at 10 mg/kg, ip by UPLC-MS/MS analysis; type: toxicity, organism-based; conditions: in vivo
Method in brief: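 ALT was measured in serum from the mouse PK study: male CD-1 mice, single 10 mg/kg i.p. dose in 10% PEG300 / 90% of 30% HP-β-CD, samples from 0.083 to 24 h. A vehicle-only dosing group served as control. Individual mice were plotted, with mean ± SEM.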

| SMILES | CC50 [1] [µM] | inhibition at 10 µM [2] [%] | inhibition at 10 µM [3] [%] | inhibition at 10 µM [4] [%] | inhibition at 10 µM [5] [%] | solubility kinetic [6] [µg/mL] | t1/2 [7] [min] | t1/2 [8] [min] | inhibition at 10 µM [9] [%] | inhibition at 2 h, 0.01 µM [11] [%] | inhibition at 10 µM [12] [%] | t1/2 [13] [min] | CC50 [14] [µM] | EC50 [15] [µM] | also measured |
| --- | --- | --- | --- | --- | --- | --- | --- | --- | --- | --- | --- | --- | --- | --- | --- |
| CCN1CCN(C(c2ccc(Cl)cc2)c2ccc(Cl)cc2)CC1 | 56 | 10.1 | 110 | 96.5 | 128 | 17.7 (≈ 50.7 µM) | 12.6 | 2.2 | 76.6 | 31.7 | 108 | – | – | – | half-life [10]: 30 min |
| OCCOCCN1CCN(C(c2ccc(Cl)cc2)c2ccc(Cl)cc2)CC1 | – | 1.8 | 109 | 108 | 98.8 | 44.5 (≈ 109 µM) | 10 | 13.7 | 71.7 | 23.7 | 80.8 | > 30 | – | – | – |
| NCCOCCOCCOCCOCCN1CCN(C(c2ccccc2)c2ccc(Cl)cc2)CC1 (racemic) | 12.6 | 1.4 | 99.8 | 117 | 63.6 | 46 (≈ 90.9 µM) | 29.1 | 11.7 | 95.8 | 54.1 | 91.7 | 26.2 | 12.2 | – | – |
| CN1CCN([C@@H](c2ccccc2)c2ccc(Cl)cc2)CC1 | 32.3 | 2.1 | 120 | 103 | 101 | 29.3 (≈ 97.4 µM) | – | – | 107 | 49.5 | 116 | – | 33.4 | 0.24 | Cmax [16]: 436 µM; AUC(0-t) at 24 h [17]: 1310 µM·h; CC50 [18]: > 31.6 µM; AUC(0-inf) [19]: 48.9 µM·h |
| CCN1CCN([C@@H](c2ccccc2)c2ccc(Cl)cc2)CC1 | 68.9 | 2 | – | – | – | 12.3 (≈ 39.1 µM) | – | – | – | 60.7 | – | – | 40 | – | EC50 [20]: ≥ 1 µM; EC50 [21]: ≥ 1 µM; EC50 [22]: ≥ 1 µM; EC50 [23]: ≥ 1 µM; EC50 [24]: ≥ 1 µM; EC50 [25]: ≥ 1 µM; EC50 [26]: ≥ 1 µM; EC50 [27]: ≥ 1 µM; EC50 [28]: ≥ 1 µM; EC50 [29]: ≥ 1 µM; EC50 [30]: ≥ 1 µM; EC50 [31]: ≥ 1 µM; EC50 [32]: ≥ 1 µM |
| Clc1ccc([C@H](c2ccccc2)N2CCNCC2)cc1 | – | – | – | – | – | 30.3 (≈ 106 µM) | – | – | – | 88.1 | – | – | 9.31 | 0.032 | half-life [33]: 282 min; selectivity ratio [34]: 333; inhibition at 3.2 µM [35]: 98.8%; Cmax [36]: 216 µM; inhibition at 3.2 µM [37]: 28.1%; inhibition at 3.2 µM [38]: 57.5%; CC50 [18]: 9.01 µM; inhibition at 3.2 µM [39]: 51.9%; inhibition at 3.2 µM [40]: 66.3%; inhibition at 3.2 µM [41]: 61.6% |
| CCN1CCN([C@H](c2ccccc2)c2ccc(Cl)cc2)CC1 | – | – | – | – | – | – | – | – | – | – | – | – | 37.9 | – | half-life [42]: 132 min |
| [2H]C([2H])([2H])CN1CCN([C@H](c2ccccc2)c2ccc(Cl)cc2)CC1 | – | – | – | – | – | – | – | – | – | – | – | – | 81.5 | – | half-life [42]: 174 min |
| CN1CCN(C(c2ccccc2)c2ccc(Cl)cc2)CC1 (racemic) [CHLORCYCLIZINE] | – | 24.9 | 105 | 124 | 102 | – | 36 | 4.6 | 92.5 | 16 | 120 | 113 | 49.8 | 0.44 | – |
| CN1CCN(C(c2ccc(Cl)cc2)c2ccc(Cl)cc2)CC1 | – | 12.4 | 119 | 116 | 112 | > 49 | 91 | 26 | 76.2 | 18.5 | 91.9 | > 120 | – | – | t1/2 [43]: 510 min; Activity [44]: 80 U/L |
